Screens: PubChem BioAssay, Broad Institute
The entries come from a sample that favours hits as a whole.
INS-1E_ATP_HTS: INS-1E beta cell protection from cytokine death; INS-1E cytokine-induced death, ATP luminescence, 48 h; normalised: neutral wells 0, positive control 100; protection from cytokine-induced ATP loss, % at 10 µM; hit rate 0.1% among 20,000; AID 488910;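 active = mean replicate protection from cytokine-induced ATP loss at least 50% and at least 75% of replicates each reaching 50%; inconclusive = meets only one of the two criteria, mean or replicate share; inactive = fails both the mean and replicate share criteria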
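Assay system – rat INS-1E insulinoma cell line · Quantity – 8000 cells per well · Buffer or medium – RPMI without phenol red, 5% FBS · Schedule – 48 h co-treatment, 10 min post-lysis read · Technique – luminescent ATP assay (CellTiter-Glo)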
T_cruzi_HTS: blocks T. cruzi growth inside host cells; intracellular Trypanosoma cruzi in host cells, plate reader; activity score (inhibition), % at 5.01 µM; hit rate 4.9% among 22,000; in the data active = activity score above about 55%; inconclusive = no clear call, values can overlap the other calls;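 note: parasites and compound incubated about four days before reading; 0% = median of neutral control wells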
A1_apoptosis_2: blocks A1, raising caspase activity; 24,000 tested, under 10 active; MEF A1-2A-BIM cells, caspase-Glo luminescence, 3 h; percent of clofoctol response, DMSO zero; caspase activation, % (test concentration not listed); in the data active = caspase activation above about 5.9%; inconclusive = no clear call, values can overlap the other calls; inactive = below about 2.2%
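Material: mouse embryonic fibroblasts co-expressing A1 and BIM (A1-2A-BIM), primed for A1 dependence / Quantity: 2500 cells/well / Buffer or medium: RPMI-1640 growth medium with 10% FBS / Doses: 50 nL compound per well, pinned / Schedule: 3 h compound exposure at 37 °C / Signal: Caspase-Glo luminescence (DEVD substrate) / Measure: Caspase-3/7 activation, seen as rise in luminescence signal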
* hit, by the source's call; u = inconclusive; x = no result given.

SMILES INS-1E_ATP_HTS T_cruzi_HTS A1_apoptosis_2
C[C@H](CO)N1C[C@H](C)[C@@H](CN(C)Cc2ccccc2)Oc2ccc(NS(=O)(=O)c3ccc(Cl)cc3)cc2CC1=O x x -1
C[C@@H]1CN([C@@H](C)CO)C(=O)Cc2cc(NC(=O)Nc3ccccc3)ccc2O[C@H]1CN(C)CC1CC1 x x -1
C[C@@H]1CN([C@@H](C)CO)C(=O)c2cccc(NC(=O)c3nc4ccccc4s3)c2O[C@@H]1CN(C)S(=O)(=O)c1ccc(Cl)cc1 -58 55 -1
C[C@H]1CN([C@@H](C)CO)C(=O)c2cc(NC(=O)C3CCCCC3)ccc2O[C@H]1CN(C)C(=O)NC1CCCCC1 1 5 -1
C[C@H]1CN([C@@H](C)CO)C(=O)c2cc(NC(=O)CCC(F)(F)F)ccc2O[C@H]1CN(C)S(=O)(=O)c1ccc(Cl)cc1 3 -10 x
CC(C)NC(=O)Nc1cccc2c1O[C@H](CN(C)Cc1ccc(C(=O)Nc3ccccc3N)cc1)[C@H](C)CN([C@@H](C)CO)C2=O 28 52 -1
Cc1ccc(/C=N/NC(=O)CCCCCC(=O)O)o1 -3 -15 0
COc1ccc(CN(C)C[C@H]2Oc3c(NC(=O)c4ccncc4)cccc3C(=O)N([C@@H](C)CO)C[C@@H]2C)cc1 -2 83* -2
C[C@@H]1CN([C@@H](C)CO)C(=O)c2cc(NC(=O)Nc3ccc(F)cc3)ccc2O[C@@H](C)CCCCO[C@@H]1CN(C)CC1CCCCC1 x x 1
C[C@@H]1CN([C@@H](C)CO)C(=O)Cc2cc(NS(=O)(=O)c3ccc(Cl)cc3)ccc2O[C@@H]1CN(C)Cc1ccc(Cl)c(Cl)c1 -17 61* 0
COc1ccc(NC(=O)N(C)C[C@H]2Oc3ccc(NC(=O)CCN4CCOCC4)cc3CC(=O)N([C@@H](C)CO)C[C@@H]2C)cc1 9 -1 x
C[C@H](CO)N1C[C@H](C)[C@H](CN(C)Cc2ccc(-c3ccccc3)cc2)Oc2ccc(NC(=O)Nc3cccc4ccccc34)cc2C1=O -14 -18 x
C[C@@H]1CN([C@@H](C)CO)C(=O)c2cccc(NC(=O)Nc3ccc4c(c3)OCO4)c2O[C@@H]1CN(C)Cc1ccc(C(=O)Nc2ccccc2N)cc1 22 54 0
C[C@@H]1CN([C@@H](C)CO)C(=O)c2cccc(NC(=O)Nc3ccc4c(c3)OCO4)c2O[C@@H]1CN(C)C(=O)Nc1ccc(C(F)(F)F)cc1 4 -28 1
COc1cc(Cl)c(/C=N/NC(=O)CCCCCCC(=O)Nc2ccccc2O)c(Cl)c1OC 3 -12 x
NC(=O)[C@H]1[C@@H]2C(=O)O[C@@H](c3ccccc3)[C@@H](c3ccccc3)N2[C@@H](c2ccc(O)cc2)[C@]12C(=O)Nc1ccccc12 x x 0
C[C@H]1CN([C@@H](C)CO)C(=O)c2cccc(NC(=O)c3ccncc3)c2O[C@H]1CN(C)C(=O)NC1CCCCC1 1 71* 2
C[C@@H]1CN([C@@H](C)CO)C(=O)Cc2cc(NS(=O)(=O)c3ccc(F)cc3)ccc2O[C@H]1CN(C)Cc1ccc(Oc2ccccc2)cc1 x x 1
O=C(NO)c1ccc(C(=O)N/N=C/c2ccncc2Br)cc1 -7 -24 1
Cc1ccc(S(=O)(=O)Nc2cccc3c2O[C@@H](CN(C)S(=O)(=O)c2ccc(Cl)cc2)[C@@H](C)CN([C@H](C)CO)C3=O)cc1 -22 58* x
Cc1ccc(S(=O)(=O)Nc2ccc3c(c2)CC(=O)N([C@@H](C)CO)C[C@H](C)[C@H](CN(C)Cc2ccc(Oc4ccccc4)cc2)O3)cc1 -36 17 x
COc1ccc(S(=O)(=O)Nc2cccc3c2O[C@H](CN(C)S(=O)(=O)c2ccc(OC)cc2)[C@H](C)CN([C@@H](C)CO)C3=O)cc1 6 42 x
C[C@@H]1CCCCO[C@@H](CN(C)Cc2ccc(C(F)(F)F)cc2)[C@@H](C)CN([C@H](C)CO)C(=O)c2cc(NC(=O)Cc3ccccc3)ccc2O1 -15 63* x
COc1ccc(S(=O)(=O)Nc2ccc3c(c2)CC(=O)N([C@@H](C)CO)C[C@H](C)[C@H](CN(C)S(C)(=O)=O)O3)cc1 -2 -9 0
C[C@@H]1CN([C@@H](C)CO)C(=O)c2cc(NC(=O)NC3CCCCC3)ccc2O[C@@H](C)CCCCO[C@@H]1CN(C)S(=O)(=O)c1ccccc1 x x 0
SMILES INS-1E_ATP_HTS T_cruzi_HTS A1_apoptosis_2
C[C@H]1CN([C@@H](C)CO)C(=O)Cc2cc(NS(=O)(=O)c3ccc(Cl)cc3)ccc2O[C@H]1CN(C)S(=O)(=O)c1ccccc1 7 -2 x
Cc1ccsc1/C=N/NC(=O)CCCCCCC(=O)NO x x 0
C[C@H](CO)N1C[C@H](C)[C@H](CN(C)S(=O)(=O)c2ccccc2)OCCCC[C@H](C)Oc2ccc(NC(=O)Nc3ccc(C(F)(F)F)cc3)cc2C1=O x x 0
C[C@H]1CN([C@@H](C)CO)C(=O)c2cccc(NC(=O)c3ccncc3)c2O[C@H]1CN(C)CC1CCCCC1 4 57* 0
C[C@H](CO)N1C[C@H](C)[C@H](CN(C)Cc2ccc(C(=O)Nc3ccccc3N)cc2)Oc2ccc(NS(=O)(=O)c3cccs3)cc2C1=O 11 65* x
C[C@@H]1CCCCO[C@H](CN(C)C(=O)C2CCCCC2)[C@H](C)CN([C@@H](C)CO)C(=O)c2cc(NS(=O)(=O)c3ccccc3)ccc2O1 x x 1
C[C@H](CO)N1C[C@H](C)[C@@H](CN(C)C(=O)Nc2ccc(F)cc2)Oc2c(NC(=O)Nc3ccc(C(F)(F)F)cc3)cccc2C1=O -8 5 0
C[C@@H]1CCCCO[C@H](CN(C)C(=O)Nc2cccc3ccccc23)[C@@H](C)CN([C@H](C)CO)C(=O)c2cc(NS(=O)(=O)c3cn(C)cn3)ccc2O1 5 -5 1
C[C@@H]1CN([C@@H](C)CO)C(=O)c2cccc(NC(=O)Nc3ccc(C(F)(F)F)cc3)c2O[C@H]1CN(C)Cc1ccc(Cl)c(Cl)c1 -52 78* -1
C[C@H](CO)N1C[C@H](C)[C@H](CN(C)Cc2ccc(C(=O)O)cc2)Oc2c(NC(=O)c3cnccn3)cccc2C1=O 3 -5 0
C[C@H]1CN([C@@H](C)CO)C(=O)c2cccc(NC(=O)c3cnccn3)c2O[C@H]1CN(C)Cc1ccc(C(=O)Nc2ccccc2N)cc1 -21 67* 1
C[C@H](CO)N1C[C@H](C)[C@@H](CN(C)Cc2ccc(C(F)(F)F)cc2)Oc2ccc(NS(=O)(=O)c3ccc(Cl)cc3)cc2C1=O -8 71* x
COc1ccc(S(=O)(=O)N(C)C[C@H]2Oc3ccc(NC(=O)Nc4cccc5ccccc45)cc3C(=O)N([C@@H](C)CO)C[C@@H]2C)cc1 1 3 x
